Experimental data taken from publication PMC4263960 (Pediatric blood & cancer, 2013).

Assays:
[1] = test system: NB-EBc1 neuroblastoma xenograft; experiment: PPTP in vivo xenograft testing, NB-EBc1; parameters: species or system mice
[2] = test system: ALL-19 ALL B-precursor xenograft; experiment: PPTP in vivo xenograft testing, ALL-19; parameters: species or system mice
[3] = Eribulin pharmacokinetics in SCID mice
Kasumi-1 cell line = experiment: DIMSCAN in vitro cytotoxicity testing, Kasumi-1; assay type: cell-based
Method in brief: (§1)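 Test compound incubated with cells of a 24-line pediatric cancer panel for 96 h at 0.1 nM to 1 μM, then assessed by DIMSCAN. Relative IC50 (rIC50) derived per line. Panel comparison value is the panel rIC50 divided by the rIC50 of each cell line.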

[4] = test system: BT-28 medulloblastoma xenograft; experiment: PPTP in vivo xenograft testing, BT-28; parameters: species or system mice
SK-NEP-1 Ewing xenograft = experiment: PPTP in vivo xenograft testing, SK-NEP-1; parameters: species or system mice
ALL xenografts = experiment: PPTP in vivo testing, ALL xenograft panel summary; parameters: species or system mice
[5] = test system: GBM2 glioblastoma xenograft; experiment: PPTP in vivo xenograft testing, GBM2; parameters: species or system mice
[6] = test system: BT-41 ependymoma xenograft; experiment: PPTP in vivo xenograft testing, BT-41; parameters: species or system mice
KT-16 rhabdoid xenograft = experiment: PPTP in vivo xenograft testing, KT-16; parameters: species or system mice
TC-71 cell line = experiment: DIMSCAN in vitro cytotoxicity testing, TC-71; assay type: cell-based
Method in brief: as §1

[7] = test system: MLL-7 tertiary infant precursor B-ALL xenograft; experiment: PPTP in vivo xenograft testing, MLL-7; parameters: species or system mice
[8] = test system: NB-1771 neuroblastoma xenograft; experiment: PPTP in vivo xenograft testing, NB-1771; parameters: species or system mice
[9] = 1.5 mg/kg IP Q4Dx3 repeated at Day 21
[10] = 1 mg/kg IP Q4Dx3 repeated at Day 21

SMILES: C=C1C[C@@H]2CC[C@@]34C[C@H]5O[C@H]6[C@@H](O3)[C@H]3O[C@H](CC[C@@H]3O[C@H]6[C@H]5O4)CC(=O)C[C@@H]3[C@@H](OC)[C@@H](C[C@H](O)CN)O[C@H]3C[C@H]3O[C@@H](CC[C@@H]1O2)C[C@@H](C)C3=C [Eribulin]
- Tumor volume T/C ([1]; NB-EBc1, 1 mg/kg IP, Day 21 or earlier): 0.82
- objective response ([1]; NB-EBc1 neuroblastoma xenograft): not responsive
- EFS activity ([2]; 1.5 mg/kg IP): High (High activity requires: (a) an EFS T/C >2; (b) a significant difference in EFS distributions, and (c) a net reduction in median tumor volume for animals in the treated group at the end of treatment as compared to at treatment initiation)
- Response activity ([2]; 1.5 mg/kg IP): High (A high level of activity is indicated by a score of 6 or more)
- EFS T/C [2, 9]: >8.4
- Median final RTV (CD45%) ([2]; CD45%, 1.5 mg/kg IP): 0.0%
- AUC (area under the plasma drug concentration-time curve) ([3]; 1 mg/kg dose, SCID mice): 658 ng·h/mL
- AUC per course of treatment ([3]; preclinical setting, three doses of 1 mg/kg per course): 1,974 ng hour/ml
- IC50 (Kasumi-1 cell line; Homo sapiens, Kasumi 1, 96 h, read-out: rIC50): 4.11 nM
- Panel rIC50/Line rIC50 (Kasumi-1 cell line; Kasumi-1): 0.07
- Relative in/out% (Kasumi-1 cell line; Kasumi-1): −86%
- Ymin % (observed) (Kasumi-1 cell line; Kasumi-1): 3.92%
- EFS activity ([4]; 1 mg/kg IP): High (High activity requires: (a) an EFS T/C >2; (b) a significant difference in EFS distributions, and (c) a net reduction in median tumor volume for animals in the treated group at the end of treatment as compared to at treatment initiation)
- Response activity ([4]; 1 mg/kg IP): Int (intermediate activity by a score of ≥2 but <6)
- T/C volume activity ([4]; 1 mg/kg IP): Int (Intermediate activity = T/C ≤0.45 but >0.15)
- EFS T/C [4, 10]: >3.3
- Median final RTV (CD45%) [4, 10]: 0.7
- Tumor volume T/C ([4]; 1 mg/kg IP, Day 21 or earlier): 0.44
- EFS activity (SK-NEP-1 Ewing xenograft; 1 mg/kg IP): High (High activity requires: (a) an EFS T/C >2; (b) a significant difference in EFS distributions, and (c) a net reduction in median tumor volume for animals in the treated group at the end of treatment as compared to at treatment initiation)
- Response activity (SK-NEP-1 Ewing xenograft; 1 mg/kg IP): High (A high level of activity is indicated by a score of 6 or more)
- T/C volume activity (SK-NEP-1 Ewing xenograft; 1 mg/kg IP): High (High activity = T/C ≤0.15)
- EFS T/C (SK-NEP-1 Ewing xenograft; [10]): >4.3
- Median final RTV (CD45%) (SK-NEP-1 Ewing xenograft; [10]): 0.0
- Tumor volume T/C (SK-NEP-1 Ewing xenograft; 1 mg/kg IP, Day 21 or earlier): 0.00
- xenografts with CR or MCR (ALL xenografts; ALL panel): All eight
- xenografts with high EFS T/C activity (ALL xenografts; ALL panel): six of eight
- xenografts with significant difference in EFS distribution compared to control (ALL xenografts; evaluable ALL xenografts, 1.5 mg/kg): 8 of 8
- EFS activity ([5]; 1 mg/kg IP): High (High activity requires: (a) an EFS T/C >2; (b) a significant difference in EFS distributions, and (c) a net reduction in median tumor volume for animals in the treated group at the end of treatment as compared to at treatment initiation)
- Response activity ([5]; 1 mg/kg IP): High (A high level of activity is indicated by a score of 6 or more)
- T/C volume activity ([5]; 1 mg/kg IP): Low (Low activity = T/C >0.45)
- EFS T/C [5, 10]: >3.5
- Median final RTV (CD45%) [5, 10]: 0.6
- Tumor volume T/C ([5]; 1 mg/kg IP, Day 21 or earlier): 1.00
- Response activity ([6]; 1 mg/kg IP): Int (intermediate activity by a score of ≥2 but <6)
- T/C volume activity ([6]; 1 mg/kg IP): Int (Intermediate activity = T/C ≤0.45 but >0.15)
- Median final RTV (CD45%) [6, 10]: 1.3
- Tumor volume T/C ([6]; 1 mg/kg IP, Day 21 or earlier): 0.42
- EFS activity (KT-16 rhabdoid xenograft; 1 mg/kg IP): Low (Low activity = EFS T/C <2)
- Response activity (KT-16 rhabdoid xenograft; 1 mg/kg IP): Low (low activity by a score of <2)
- T/C volume activity (KT-16 rhabdoid xenograft; 1 mg/kg IP): Low (Low activity = T/C >0.45)
- EFS T/C (KT-16 rhabdoid xenograft; [10]): 1.1
- Median final RTV (CD45%) (KT-16 rhabdoid xenograft; [10]): >4
- Time to event (KT-16 rhabdoid xenograft; [10]): 12.1
- Tumor volume T/C (KT-16 rhabdoid xenograft; 1 mg/kg IP, Day 21 or earlier): 0.76
- Panel rIC50/Line rIC50 (TC-71 cell line; TC-71): 2.45
- Relative in/out% (TC-71 cell line; TC-71): −99%
- Ymin % (observed) (TC-71 cell line; TC-71): 0.01%
- IC50 (TC-71 cell line; TC-71, 96 h, read-out: rIC50): 0.11 nM
- EFS activity ([7]; 1.5 mg/kg IP): High (High activity requires: (a) an EFS T/C >2; (b) a significant difference in EFS distributions, and (c) a net reduction in median tumor volume for animals in the treated group at the end of treatment as compared to at treatment initiation)
- Response activity ([7]; 1.5 mg/kg IP): High (A high level of activity is indicated by a score of 6 or more)
- EFS T/C [7, 9]: >4.7
- Median final RTV (CD45%) ([7]; CD45%, 1.5 mg/kg IP): 0.0%
- EFS activity ([8]; 1 mg/kg IP): Low (Low activity = EFS T/C <2)
- Response activity ([8]; 1 mg/kg IP): Int (intermediate activity by a score of ≥2 but <6)
- T/C volume activity ([8]; 1 mg/kg IP): Low (Low activity = T/C >0.45)
- EFS T/C [8, 10]: 2.0
- Median final RTV (CD45%) [8, 10]: >4
- Time to event [8, 10]: 14.8
- Tumor volume T/C ([8]; 1 mg/kg IP, Day 21 or earlier): 0.56
